Test results: ChEMBL document CHEMBL2069254, “Synthesis and one-electron reduction characteristics of radiation-activated prodrugs possessing two 5-fluorodeoxyuridine units” (Bioorg Med Chem, 2012)
pIC50: −log10 of the molar value. Active and inactive are the calls of the source. The calls are words filed in the database; no cut-off is given here.

Columns and labels:
[1] = Radiation stability assessed as 5-fluorodeoxyuridine formation at 100 uM after exposing to 6.0 Gy/min X-ray irradiation aqueous solution containing 2-methyl-2-propanol under hypoxic conditions by HPLC; format: physicochemical; conditions: buffer
A549 [2] = assay: Cytotoxicity against human A549 cells incubated with 125 uM compound for 12 hrs followed by pre-irradiated 30 to 6 Gy/min X-ray irradiation measured after 72 hrs under hypoxic conditions by microplate reader method; format: functional, cell-based
Procedure, shortened: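 A549 cells seeded at 1500 cells/well and held 6 h at 37 °C under hypoxia (<0.3% O2). Compound added, then 12 h hypoxic incubation at 37 °C. Plates kept hypoxic and X-irradiated at 6 Gy, then incubated 72 h aerobically. Viability read by WST-8 (CCK-8). Mean ± S.D., n = 9.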

[3] = Radiation stability assessed as compound decomposition at 100 uM after exposing to 6.0 Gy/min X-ray irradiation aqueous solution containing 2-methyl-2-propanol under aerobic conditions by HPLC; format: physicochemical; conditions: buffer
A549 [4] = assay: Cytotoxicity against human A549 cells exposed to 1 uM compound pre-irradiated 30 to 120 Gy/min X-ray irradiation measured after 72 hrs under aerobic conditions by microplate reader method; format: functional, cell-based
Procedure, shortened: (§1)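 Compound dissolved in DMEM and X-irradiated (6.0 Gy/min) in a sealed glass ampoule at ambient temperature, under hypoxic or aerobic conditions. A549 cells were seeded at 1500 cells/well and grown 24 h at 37 °C aerobically, then incubated with the irradiated solution aerobically for 72 h. Viability read by WST-8 (CCK-8). Mean ± S.D., n = 6.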

A549 [5] = assay: Cytotoxicity against human A549 cells after 72 hrs by microplate reader method; format: functional, cell-based; conditions: A549, 72 h
Procedure, shortened: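 A549 cells grown in DMEM with 10% FBS and 1% streptomycin/penicillin, seeded at 1500 cells/well, cultured 24 h at 37 °C in 5% CO2/95% air. Exposed to a concentration series under aerobic conditions for 72 h. Viability read by WST-8 (CCK-8) after 30 min at 37 °C; IC50 estimated from viability curves.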

[6] = Radiation stability assessed as 5-fluorodeoxyuridine formation at 100 uM after exposing to 6.0 Gy/min X-ray irradiation aqueous solution containing 2-methyl-2-propanol under aerobic conditions by HPLC; format: physicochemical; conditions: buffer
A549 [7] = assay: Cytotoxicity against human A549 cells exposed to 1 uM compound pre-irradiated 30 to 120 Gy/min X-ray irradiation measured after 72 hrs under hypoxic conditions by microplate reader method; format: functional, cell-based; procedure, shortened: as §1
[8] = Radiation stability assessed as compound decomposition at 100 uM after exposing to 6.0 Gy/min X-ray irradiation aqueous solution containing 2-methyl-2-propanol under hypoxic conditions by HPLC; format: physicochemical; conditions: buffer

Drug metabolism [1]	Drug degradation [3]	Drug metabolism [6]	Drug degradation [8]	Structure (SMILES)	Activity (A549 [2])	Activity (A549 [4])	pIC50 (A549 [5])	Activity (A549 [7])
125.9 nmol/J	173.6 nmol/J	14.5 nmol/J	319.1 nmol/J	O=C(Cn1c(=O)c(F)cn([C@H]2C[C@H](O)[C@@H](CO)O2)c1=O)Cn1c(=O)c(F)cn([C@H]2C[C@H](O)[C@@H](CO)O2)c1=O	inactive	inactive	5.33	Active
				O=c1[nH]c(=O)n([C@H]2C[C@H](O)[C@@H](CO)O2)cc1F [FLOXURIDINE]			7.91	
115.3 nmol/J	177.2 nmol/J	26.2 nmol/J	291 nmol/J	CC(C(=O)C(C)n1c(=O)c(F)cn([C@H]2C[C@H](O)[C@@H](CO)O2)c1=O)n1c(=O)c(F)cn([C@H]2C[C@H](O)[C@@H](CO)O2)c1=O (stereo not given in full)			5.98	
< 1 nmol/J	140.3 nmol/J	1.4 nmol/J	148.8 nmol/J	O=c1c(F)cn([C@H]2C[C@H](O)[C@@H](CO)O2)c(=O)n1CCCn1c(=O)c(F)cn([C@H]2C[C@H](O)[C@@H](CO)O2)c1=O				
50.9 nmol/J			312.5 nmol/J	CC(=O)Cn1c(=O)c(F)cn([C@H]2C[C@H](O)[C@@H](CO)O2)c1=O				
